Sampled rows, rich in hits. Any-hit rate of the full collection: about 0.64%.
Rad51 HR inh = human RAD51 strand exchange inhibitors, primary screen, biochemical, fluorescence. DNA repair protein RAD51 homolog 1 (Homo sapiens), Q06609. hRad51 DNA strand exchange, fluorescence dequenching. inhibition, % at 10 µM. 200,000 tested, 0.085% active;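 active means inhibition above 40% at the single screening dose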;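 further: 0% = DMSO control wells and 100% = blanks with heterologous ssDNA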
Target sequence (Q06609 whole entry, looked up): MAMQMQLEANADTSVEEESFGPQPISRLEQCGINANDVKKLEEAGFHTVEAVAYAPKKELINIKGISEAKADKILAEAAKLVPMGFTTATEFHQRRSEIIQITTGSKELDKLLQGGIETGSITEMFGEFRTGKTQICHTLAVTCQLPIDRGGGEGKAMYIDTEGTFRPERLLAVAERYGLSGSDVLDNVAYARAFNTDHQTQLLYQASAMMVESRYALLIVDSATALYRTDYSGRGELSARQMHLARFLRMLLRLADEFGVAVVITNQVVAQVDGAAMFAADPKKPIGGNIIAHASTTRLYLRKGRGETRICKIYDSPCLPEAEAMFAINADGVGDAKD
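System: hRad51 filaments on single-stranded DNA; reagent: Fluorescein- and BHQ1-tagged 47-mer duplex; compound dosing: one concentration, 10 µM final; timing: filaments 15 min 37 °C, then compound 30 min; measured by: fluorescein emission 520 nm, excitation 485 nm; benchmarks: per-plate controls and blanks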
sdo1 growth = growth rescue of sdo1-depleted yeast, primary screen, S. cerevisiae, bone marrow failure model; 140,000 tested, 0.21% active; AID 817, 2007; z-score at 10 µM; S. cerevisiae sdo1-depleted JHY4D growth rescue, OD600 30 h; active compounds read high; pdr5 snq2 efflux-pump mutant strain;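 active means z-score above 3 at both the 24 hr and the 30 hr optical density reads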;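 further: z-score against mean and SD of all compound wells on the same plate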
zVAD death inh = inhibitors of zVAD-triggered necroptosis, primary screen, L929 cells. AID 1377, 2008. viability rescue, % at 10 µM. 220,000 tested, 0.38% active. L929 zVAD necroptosis rescue, ATP luminescence, 24 h; with zVAD 60 µM;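 active means activation, scaled between plate controls, above about 75%, limit read from the data; inactive means activation under that limit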;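 further: 0% = zVAD with DMSO and 100% = DMSO alone without zVAD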
TNF necrop inh = inhibitors of TNF-alpha triggered necroptosis, primary screen, cell-based, Jurkat FADD-/-, single concentration; Jurkat FADD-/- TNF necroptosis rescue, ATP luminescence, 24 h; 0 = TNF only, 100 = no-TNF cells; AID 463075, 2010; 220,000 tested, 0.068% active; activation (protection from cell death), % at 10 µM;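 active means activation, meaning protection from cell death, of at least 50% relative to plate controls; inactive means activation below 50%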;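 further: necroptosis triggered by 40 ng/mL TNF-alpha added together with compound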
zVAD death conf = inhibitors of zVAD-triggered necroptosis in L929, confirmation, L929 cells, duplicate runs. L929 zVAD-induced necroptosis rescue, ATP luminescence, 24 h. 760 tested, 16% active. shares compounds with zVAD death inh. activation (protection from necroptosis), % at 10 µM;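 active means mean protection from necroptosis of at least 50% over duplicate tests; inactive means mean protection below 50%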;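 further: 0% = cells with zVAD alone and 100% = vehicle cells without zVAD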
Starred values were filed as active, the others as inactive; / = no result shown.

SMILES	Rad51 HR inh	sdo1 growth	zVAD death inh	TNF necrop inh	zVAD death conf
O=S(=O)(NCC1CCCO1)c1ccc(Cl)nc1 (stereo not drawn)	6.5	/	0.0	2.1	/
Cc1cccnc1Nc1nc(-c2ccc(O)cc2)cs1	-3.2	-2.59	1.1	-5.2	/
CC(=O)c1sc(NC(=O)c2ccc(C(C)(C)C)cc2)nc1C	9.2	/	75.5*	3.0	1.1
Cc1cc(C(=O)NNC2CC(=O)N(c3ccc4ccccc4c3)C2=O)c(C)o1 (stereo not drawn)	15.8	/	2.5	0.4	/
COC(=O)C1=C(C)N(CCCC(=O)O)C(=O)NC1c1ccccc1OS(=O)(=O)c1ccc([N+](=O)[O-])cc1 (stereo not drawn)	4.2	/	/	/	/
Cc1cc(C(=O)Cn2nc(C(=O)O)c3ccccc3c2=O)c(C)n1CCc1ccc(Cl)cc1	9.2	/	77.9*	-3.5	8.1
COCC(=O)n1nc(-c2ccccc2)nc1NCc1cccs1	6.4	/	81.6*	3.1	17.6
CCNC(=O)NC(=O)C(C)OC(=O)c1ccc(-n2nc(SC)sc2=S)cc1 (stereo not drawn)	-5.4	-0.47	82.3*	3.5	38.5
COC(=O)COc1ccc(S(=O)(=O)NCCC2=CCCCC2)cc1	7.9	1.4	-0.1	-0.4	/
CCOC(=O)N1CCN(c2cc(=O)n(-c3cccc(Br)c3)c(=O)[nH]2)CC1	3.8	1.22	0.8	1.3	/
Cc1cc(C(=O)Cn2nc(C(=O)O)c3ccccc3c2=O)c(C)n1-c1ccccc1	/	-1.83	1.0	-1.0	/
O=C(CSc1nnnn1-c1ccc(O)cc1)Nc1ccc(N2CCOCC2)c(Cl)c1	-5.2	-0.37	75.5*	4.7	75.1*
O=c1[nH]c2ccccc2c2ccccc12	17.4	/	78.9*	-0.6	2.2
CCNc1oc(-c2cccc3ccccc23)nc1C#N	3.3	-1.18	0.6	-1.3	/
N#C/C(=C\c1ccccc1)C(=O)N(c1ccccn1)C1CCCCC1	-1.9	-1.79	0.2	-1.2	/
O=[N+]([O-])c1ccc(NC(=S)N2CCc3ccccc3C2)cc1	/	-1.84	1.0	1.6	/
O=C(Oc1c(-c2ccccc2)oc2ccccc2c1=O)c1ccccc1	/	-1.28	79.4*	-8.5	1.7
CCOC(=O)c1sc2nc3c(SCC(=O)O)cc(C(=O)c4ccccc4O)cn3c(=O)c2c1C	-11.9	/	1.4	-0.6	/
CN(C)/C=C/C(=O)c1cnc(-c2ccccn2)s1	3.7	/	20.1	0.7	/
CCOC(=O)C1(CCCc2ccccc2)CCN(C2CCN(C(C)=O)CC2)CC1	-2.6	/	-0.7	2.0	/
Cc1sc(NC(=O)Nc2ccccc2)c(C(N)=O)c1C	-25.4	/	76.6*	0.6	0.9
Oc1ccccc1N=Cc1sc2ccccc2c1Cl	-0.4	0.16	86.2*	4.9	3.1
S=C(NCCc1ccc(Cl)cc1)NC1CC1	9.8	/	91.8*	-0.1	5.8
CC(=O)Nc1nc2ccc(Br)cc2s1	/	-0.16	80.1*	-4.1	34.8
O=C(C(=O)N1CCCC1CO)N1CCCC1CO (stereo not drawn)	5.5	/	3.7	-1.1	/
SMILES	Rad51 HR inh	sdo1 growth	zVAD death inh	TNF necrop inh	zVAD death conf
COc1ccc(/C=C/C(=O)OCC(=O)Nc2ccc(Cl)cn2)cc1	2.0	/	5.9	0.5	/
O=C(NC12CC3CC(CC(C3)C1)C2)c1ccc(-c2ccc(Cl)cc2)o1	-0.5	-1.82	81.6*	3.6	1.8
Cn1nc(-c2ccc(C(=O)O)cc2)c2ccccc2c1=O	0.4	-0.08	-0.2	-0.4	/
Cc1csc(Nc2ccccc2)[n+]1C	-7.7	/	-0.7	-0.4	/
CC(C)C(=O)Nc1nc2ccc(S(C)(=O)=O)cc2s1	-2.5	/	84.0*	-10.1	9.2
O=c1cc(N2CCN(c3cccc(Cl)c3)CC2)[nH]c(=O)n1C1CCCCC1	-5.2	0.47	81.2*	32.5	44.0
N#C/C(=C(\O)c1ccco1)c1ccccn1	0.1	1.28	104.7*	29.3	56.8*
CCCc1nnc(SCC(=O)N2CCCCC2)n1CC1CCCO1 (stereo not drawn)	5.8	0.19	0.2	-1.0	/
Cc1cc(C)cc(OC(=O)C23CCC(C)(C(=O)O2)C3(C)C)c1 (stereo not drawn)	/	/	-0.5	0.7	/
CC(=O)N(C)c1ccc(NC(=O)Nc2ccc(C)c(C)c2)cc1	/	/	76.8*	-1.7	39.4
Cn1nc(N)c2c(-c3ccccc3)c(C#N)c(N)nc21	3.4	-0.35	5.5	3.0	/
Cc1cc(N)n2ncc(-c3ccc(F)cc3)c2n1	-2.7	-0.4	79.4*	-4.2	42.9
CCCC(=O)Nc1nc2ccc(OCC)cc2s1	0.6	0.03	66.0	1.3	/
FC(F)(F)c1ccc(N=Cc2sc(N3CCOCC3)nc2-c2ccccc2)cc1	-4.0	0.38	0.3	-1.4	/
CS(=O)(=O)c1ccc2nc(NC(=O)Cc3ccccc3)sc2c1	/	/	76.1*	8.0	21.8
CCc1ccc(NC(=O)CSc2nc3n[nH]c(C)c3c(=N)n2-c2cccc(OC)c2)cc1	-3.7	-0.9	91.5*	-15.0	56.4*
NS(=O)(=O)c1ccc(N/C=C/C(=O)c2ccc(Br)cc2)cc1	6.6	-0.47	75.9*	-1.4	15.5
Cc1ccc(S(=O)(=O)Nc2cccc3ncccc23)s1	-2.8	-1.46	75.3*	-5.1	46.9
O=C(CN(Cc1ccccc1)C(=O)c1ccco1)NCc1ccc(F)cc1	5.0	-0.8	-0.5	-14.1	/
NC1=NN=C(N2N=C(c3ccc(Br)cc3)CC2(O)C(F)(F)F)n2ncnc2C1 (stereo not drawn)	-5.1	/	2.4	-0.1	/
Cc1[nH]n(-c2ccccc2)c(=O)c1C=NC1CCCCCC1	1.7	/	79.5*	3.0	34.0
CCC(C)c1ccc(O)c(NC(=O)c2cccnc2)c1 (stereo not drawn)	11.4	-0.05	0.1	24.2	/
Cc1c(CN(C)C)c2c(n1Cc1ccccc1)C(=O)c1ccccc1-2	-3.7	0.42	-1.3	-2.2	/
COc1cc(/C=N/NC(=O)c2ccc3ccccc3c2)ccc1Oc1ccc([N+](=O)[O-])cn1	/	-0.88	75.8*	6.1	4.3
CC(=O)Nc1nnc(CSCc2ccccc2F)s1	4.4	/	0.4	1.7	/
Cc1cc2cc3c(cc2nc1SCC(=O)O)OCCO3	7.0	-0.45	-0.2	-0.9	/
c1ccc2c(c1)[nH]c1ccccc12	8.4	/	/	/	/
c1ccc2c(c1)nc(N1CCOCC1)c1c3ccccc3[nH]c21	-3.7	-1.72	81.9*	1.4	3.9
CCOC(=O)c1c(C)c(C(=O)NCc2ccc3c(c2)OCO3)c(C)n1CC	/	-1.38	/	2.3	/
